Laboratory results from ChEMBL document CHEMBL1138229, “Novel cyano- and amidino-substituted derivatives of styryl-2-benzimidazoles and benzimidazo[1,2-a]quinolines. Synthesis, photochemical synthesis, DNA binding, and antitumor evaluation, part 3” (J Med Chem, 2007).

Columns and labels:
[1] = tested on: NCI-H460; assay: Antitumor activity against human H460 cells after 72 hrs by MTT assay; assay type: functional, cell-based; conditions: NCI-H460, 72 h
Method in brief: (§1)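 Cells from ATCC grown as monolayers in DMEM with 10% FBS, 2 mM L-glutamine, penicillin/streptomycin, 5% CO2, 37 °C. Seeded on day 0 at 1 × 10^4/mL (2 × 10^4/mL for MCF-7). Five 10-fold dilutions (10^-8 to 10^-4 mol/L) added, then 72 h exposure. MTT read at 570 nm; percent growth vs time-zero and untreated controls. IC50 by linear regression; quadruplicates, three experiments.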

[2] = tested on: SW-620; assay: Antitumor activity against human SW620 cells after 72 hrs by MTT assay; assay type: functional, cell-based; conditions: SW-620, 72 h; method in brief: as §1
[3] = tested on: MCF7; assay: Antitumor activity against human MCF7 cells after 72 hrs by MTT assay; assay type: functional, cell-based; conditions: MCF7, 72 h; method in brief: as §1
[4] = tested on: HeLa; assay: Antitumor activity against human HeLa cells after 72 hrs by MTT assay; assay type: functional, cell-based; method in brief: as §1
[5] = tested on: MIA PaCa-2; assay: Antitumor activity against human MiaPaCa2 cells after 72 hrs by MTT assay; assay type: functional, cell-based; conditions: MIA PaCa-2, 72 h; method in brief: as §1
[6] = Antiproliferative activity against human […] fibroblast after 72 hrs by MTT assay; assay type: functional; method in brief: as §1
[7] = tested on: DNA; assay: Binding affinity to calf thymus DNA by thermal melting temperature assay; assay type: nucleic-acid assay; conditions: Bos taurus
Method in brief: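 ct-DNA (as phosphate concentration) in sodium cacodylate buffer pH 7.0, I = 0.05 mol dm-3. Compound/polynucleotide ratio r = 0.3. Absorbance at 260 nm followed against temperature, ligand absorbance subtracted. Tm taken as transition midpoint by first derivative or tangent method. ΔTm = Tm(complex) − Tm(free DNA), averaged over at least two runs, error ±0.5 °C.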

[8] = tested on: HEp-2; assay: Antitumor activity against human Hep2 cells after 72 hrs by MTT assay; assay type: functional, cell-based; conditions: HEp-2, 72 h; method in brief: as §1
[9] = tested on: HeLa; assay: Cell cycle arrest in human HeLa cells assessed as accumulation at G0/G1 phase after 48 hrs at 5 uM; assay type: functional
Method in brief: (§2)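 Cells seeded at 2 × 10^5 per well and incubated overnight before compound at 5 × 10^-6 M. After 24, 48 or 72 h, attached and floating cells were pooled, PBS-washed and fixed in 70% ethanol. RNase A (0.1 µg/µl, 37 °C, 15 min), then propidium iodide 1 µg/mL; flow cytometry of 20 000 events. Results given as percent of cells per phase; significance at p < 0.05.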

[10] = tested on: HeLa; assay: Cell cycle arrest in human HeLa cells assessed as accumulation at Sub G1 phase after 72 hrs at 5 uM; assay type: functional; method in brief: as §2
[11] = tested on: HeLa; assay: Cell cycle arrest in human HeLa cells assessed as accumulation at G2/M phase after 48 hrs at 5 uM; assay type: functional; method in brief: as §2
[12] = tested on: HeLa; assay: Cell cycle arrest in human HeLa cells assessed as accumulation at G0/G1 phase after 24 hrs at 5 uM; assay type: functional; method in brief: as §2
[13] = tested on: HeLa; assay: Cell cycle arrest in human HeLa cells assessed as accumulation at Sub G1 phase after 24 hrs at 5 uM; assay type: functional; method in brief: as §2
[14] = tested on: HeLa; assay: Cell cycle arrest in human HeLa cells assessed as accumulation at S phase after 72 hrs at 5 uM; assay type: functional; method in brief: as §2
[15] = tested on: HeLa; assay: Cell cycle arrest in human HeLa cells assessed as accumulation at S phase after 24 hrs at 5 uM; assay type: functional; method in brief: as §2
[16] = tested on: HeLa; assay: Cell cycle arrest in human HeLa cells assessed as accumulation at G2/M phase after 24 hrs at 5 uM; assay type: functional; method in brief: as §2
[17] = tested on: HeLa; assay: Cell cycle arrest in human HeLa cells assessed as accumulation at S phase after 48 hrs at 5 uM; assay type: functional; method in brief: as §2
[18] = tested on: HeLa; assay: Cell cycle arrest in human HeLa cells assessed as accumulation at G2/M phase after 72 hrs at 5 uM; assay type: functional; method in brief: as §2
[19] = tested on: HeLa; assay: Cell cycle arrest in human HeLa cells assessed as accumulation at G0/G1 phase after 72 hrs at 5 uM; assay type: functional; method in brief: as §2
[20] = tested on: HeLa; assay: Cell cycle arrest in human HeLa cells assessed as accumulation at Sub G1 phase after 48 hrs at 5 uM; assay type: functional; method in brief: as §2

| SMILES | IC50 [2] [µM] | IC50 [3] [µM] | IC50 [4] [µM] | IC50 [5] [µM] | IC50 [6] [µM] | ΔTm [7] [°C] | IC50 [8] [µM] | also measured |
| --- | --- | --- | --- | --- | --- | --- | --- | --- |
| N#Cc1ccc2c(c1)nc1ccc3ccccc3n12 | 2 | 21 | 4 | 7 | 5 |  |  | IC50 [1]: 7 µM |
| N=C(NN1CCOCC1)c1ccc2nc(/C=C/c3ccccc3)[nH]c2c1 | 12 | 14 | 6 | 16 | 20 | 0.1 | 13 |  |
| N=C(N)c1ccc2nc(/C=C\c3ccccc3Cl)[nH]c2c1 | > 100 | 38 | 20 | 85 | > 100 |  | 29 |  |
| N=C(NN1CCOCC1)c1ccc2nc(/C=C\c3ccccc3Cl)[nH]c2c1 | 15 | 14 | 7 | 15 | 21 |  | 9 |  |
| CC(C)NC(=N)c1ccc2nc(/C=C\c3ccccc3Cl)[nH]c2c1 | 29 | 35 | 19 | 28 | > 100 |  | 30 |  |
| C(=C\c1nc2ccc(C3=NCCN3)cc2[nH]1)/c1ccccc1 | 16 | 7 | 4 | 19 | 21 | 1.4 | 16 |  |
| Clc1ccccc1/C=C/c1nc2ccc(C3=NCCN3)cc2[nH]1 | 14 | 5 | 4 | 17 | 42 |  | 16 |  |
| N#Cc1ccc(/C=C/c2nc3ccccc3[nH]2)cc1 | 23 | 14 | 19 | 36 |  |  |  | IC50 [1]: 20 µM |
| N#Cc1ccc2nc(/C=C/c3ccccc3)[nH]c2c1 | 2.5 | 4 | 2 | 4 | 14 |  |  | IC50 [1]: 3 µM |
| COc1cccc2c1C(=O)c1c(O)c3c(c(O)c1C2=O)C[C@@](O)(C(=O)CO)C[C@@H]3O[C@H]1C[C@H](N)[C@H](O)[C@H](C)O1 [DOXORUBICIN] | 0.02 | 0.04 | 0.04 | 0.02 |  |  | 0.04 |  |
| CC(C)NC(=N)c1ccc2nc(/C=C/c3ccccc3)[nH]c2c1 | > 100 | 9 | 11 | > 100 | > 100 | 1.1 | ≥ 100 |  |
| N=C(N)c1ccc2nc(/C=C/c3ccccc3)[nH]c2c1 | 15 | 29 | 2 | > 100 | > 100 | 0.7 | 11 |  |
| N=C(NN1CCOCC1)c1ccc2nc(/C=C/c3ccccc3Cl)[nH]c2c1 | 4 | 4 | 3 | 5 | 7 |  | 10 |  |
| N=C(N)c1ccc2nc3ccc4ccccc4n3c2c1 | 17 | 9 | 5 | 13 | 74 | 3.6 | 13 |  |
| N=C(NN1CCOCC1)c1ccc2nc(/C=C\c3ccccc3)[nH]c2c1 | 22 | 25 | 13 | 47 | 22 | 1.3 | 61 |  |
| Clc1ccccc1/C=C\c1nc2ccc(C3=NCCN3)cc2[nH]1 | 46 | 23 | 11 | 62 | > 100 |  | ≥ 100 |  |
| CC(C)NC(=N)c1ccc2ccc3nc4ccccc4n3c2c1 | 1.6 | 2.2 | 1.7 | 8.1 | 2.7 | 5 | 1.6 |  |
| N=C(N)c1ccc2nc(/C=C/c3ccccc3Cl)[nH]c2c1 | > 100 | 22 | 7.5 | > 100 | > 100 |  | 23 |  |
| COc1cc([C@@H]2c3cc4c(cc3[C@@H](O[C@@H]3O[C@@H]5CO[C@@H](C)O[C@H]5[C@H](O)[C@H]3O)[C@H]3COC(=O)[C@H]23)OCO4)cc(OC)c1O [ETOPOSIDE] | 20 | 50 | 3 | 15 |  |  |  |  |
| CC(C)NC(=N)c1ccc2nc(/C=C\c3ccccc3)[nH]c2c1 | 70 | 33 | 23 | 84 | > 100 | 1.2 | 81 |  |
| CC(C)NC(=N)c1ccc2nc3ccc4ccccc4n3c2c1 | 3 | 4 | 4 | 3 | 10 | 3.7 | 4 |  |
| CC(C)NC(=N)c1ccc2nc(/C=C/c3ccccc3Cl)[nH]c2c1 | 66 | 16 | 10 | 48 | > 100 |  | 70 |  |
| N=C(N)c1ccc2nc(/C=C\c3ccccc3)[nH]c2c1 | 78 | 36 | 5.4 | > 100 | > 100 | -0.5 | ≥ 100 |  |
| N=C(NN1CCOCC1)c1ccc2ccc3nc4ccccc4n3c2c1 | 1.9 | 6.7 | 7 | 10 | 17.7 | 3.2 | 4.7 |  |
| c1ccc2c(c1)ccc1nc3ccccc3n12 | 23 | 16 | 12 | 18 | 14 |  | 15 |  |
| c1ccc2c(c1)nc1ccc3ccc(C4=NCCN4)cc3n12 | 1.4 | 5.3 | 7 | 5.6 | 7.8 | 3.6 | 2.4 |  |
| Cl.N=C(NN1CCOCC1)c1ccc2nc3ccc4ccccc4n3c2c1 | 2 | 4 | 3 | 2 | 4 | 3.2 | 2 | Activity [9]: 36%; Activity [10]: 2%; Activity [11]: 27%; Activity [12]: 36%; Activity [13]: 3%; Activity [14]: 39%; Activity [15]: 30%; Activity [16]: 34%; Activity [17]: 37%; Activity [18]: 35%; Activity [19]: 25%; Activity [20]: 2% |
| N#Cc1ccc2nc3ccc4ccccc4n3c2c1 | 8 | 18 | 0.05 | 15 | 14 |  |  | IC50 [1]: 13 µM |
| N=C(N)c1ccc2ccc3nc4ccccc4n3c2c1 | 2.9 | 4 | 4.9 | 4.5 | 6.7 | 5.2 | 4 |  |
